# Screens from PubChem.
# The list is not random: actives were taken first. Their share in the collection is about 2.9%.
# SENP6 block = SENP6 protease inhibitors, primary screen, biochemical, luminescence, uHTS; Sentrin-specific protease 6 (Homo sapiens), Q9GZR1; Recombinant SENP6 catalytic domain, aminoluciferin luminescence; inhibition, % at 10 µM; 330,000 tested, 1.8% active; AID 2599, 2010;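 active = inhibition above about 50% at the single tested dose, limit read from the data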;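 also: plate controls were DMSO wells with enzyme for no effect and DMSO wells lacking enzyme for full effect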
# SENP1 FRET inh = human SENP1 catalytic domain inhibitors, primary screen, biochemical, FRET, uHTS | inhibition, % at 10 µM | 360,000 tested, 0.21% active | recombinant SENP1 catalytic domain, CyPet-SUMO1-YPet FRET cleavage | Sentrin-specific protease 1 (Homo sapiens), Q9P0U3;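 active = inhibition at least 30% at 10 µM, raw YFP signal under a set limit, fluorescence ratio 0.5 to 1.5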;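 also: 0% = enzyme with DMSO and 100% = no enzyme wells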
#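 Controls: no-enzyme wells low, DMSO-plus-enzyme wells high control. Test system: human recombinant His6-tagged SENP1 catalytic domain enzyme. Reagent: SFCypet-SUMO1-SFYpet FRET protein substrate, 25 nM final. Doses: one dose per compound, 10 µM, 0.5% DMSO. Detection: FRET, CFP and YFP emission. Timing: 50 min reaction at room temperature.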
# HSP90 refold inh = HSP90 inhibitors, primary screen, cell lysate, luminescence. Heat shock protein HSP 90 (rabbit reticulocyte lysate; luciferase refolding). Rabbit reticulocyte lysate, luciferase refolding luminescence, 3 h. inhibition, % at 5.6 µM. 290,000 tested, 0.91% active;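 active = inhibition above the screen-wide mean plus 3 SD, computed separately per campaign, cut at about 16% in these data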;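 also: 0% = DMSO wells and 100% = 60 µM geldanamycin wells; inhibitors lower the luminescence because luciferase stays unfolded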
# SENP7 inh = SENP7 protease inhibitors, primary screen, biochemical, luminescence, uHTS | 330,000 tested, 1.5% active | recombinant SENP7, Z-RLRGG-aminoluciferin luminescence, 40 min | inhibition, % at 5 µM;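 active = inhibition above about 50% at the single test dose, limit read from the data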;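 also: plate controls were DMSO with enzyme for no effect and no enzyme buffer wells for full effect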
# Target sequence (Q9BQF6 706-1050 limits assumed): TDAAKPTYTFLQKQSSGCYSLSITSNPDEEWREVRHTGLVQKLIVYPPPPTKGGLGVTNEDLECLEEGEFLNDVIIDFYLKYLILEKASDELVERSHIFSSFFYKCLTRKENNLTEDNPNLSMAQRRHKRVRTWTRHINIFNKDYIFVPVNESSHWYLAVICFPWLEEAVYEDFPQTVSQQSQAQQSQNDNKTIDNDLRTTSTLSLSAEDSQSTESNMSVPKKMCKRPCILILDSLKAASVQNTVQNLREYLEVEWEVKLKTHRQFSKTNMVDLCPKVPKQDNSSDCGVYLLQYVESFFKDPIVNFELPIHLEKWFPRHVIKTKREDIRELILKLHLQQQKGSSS
# SENP8 block-1 = SENP8 protease inhibitors, primary screen, biochemical, luminescence; purified SENP8, Z-RLRGG-aminoluciferin cleavage; inhibition, % at 10 µM; 330,000 tested, 1.2% active; in the data active = inhibition above about 50%
# SENP8 block-2 = human SENP8 protease inhibitors, primary screen, biochemical, fluorescence, Nedd8 protein substrate, uHTS | Sentrin-specific protease 8 (Homo sapiens), Q96LD8 | recombinant SENP8 | inhibition, % at 20 µM | 360,000 tested, 0.64% active; in the data active = inhibition mostly above about 40%, no sharp cut-off; inactive = mostly below about 27%
# SENP8 confirm = SENP8 protease inhibitors, retest, confirmation, biochemical, luminescence, single concentration; shares compounds with SENP7 inh; Recombinant SENP8, Z-RLRGG-aminoluciferin luminescence, 60 min; 6,200 tested, 40% active; inhibition, % at 12.5 µM;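 active = mean inhibition across replicates above about 50%, limit read from the data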
# SENP6 confirm = SENP6 protease inhibitors, confirmation, biochemical, luminescence, single concentration. shares compounds with SENP7 inh. recombinant SENP6, Z-RLRGG-aminoluciferin luminescence. inhibition, % at 12.5 µM. 6,200 tested, 58% active. AID 488915, 2010
# SENP7 confirm = SENP7 protease inhibitors, retest, confirmation, biochemical, luminescence, single concentration | shares compounds with SENP7 inh | recombinant SENP7, Z-RLRGG-aminoluciferin luminescence, 40 min | inhibition, % at 12.5 µM | 6,200 tested, 69% active | AID 488917, 2010
# Casp3 SENP sel = caspase-3 protease inhibitors, confirmation, selectivity assay for SENP inhibitor project, biochemical, single concentration | shares compounds with SENP7 inh | purified caspase-3, Z-DEVD-aminoluciferin luminescence, 60 min | inhibition, % at 12.5 µM | 6,200 tested, 60% active;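 active = mean inhibition above about 50%, limit read from the data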;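 also: plate controls were enzyme with DMSO for no effect and wells without caspase-3 for full effect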
# SENP luc ctr = luminescence interference (SENP counter-screen); AID 488919; shares compounds with SENP7 inh; Pre-incubated SENP8/Z-RLRGG-aminoluciferin, luciferase luminescence interference; inhibition, % at 12.5 µM; 6,200 tested, 39% active;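 active = mean inhibition above about 50% when retested at one dose, limit read from the data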;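 also: plate controls were DMSO wells with completed reaction for no effect and substrate without enzyme for full effect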
# The depositor's hits bear a star; i = inactive; . = no result given.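 The calls were made as follows, unless noted: active = mean inhibition above about 50% in the one-dose retest (limit read from the data); inactive = the rest.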
SMILES,SENP6 block,SENP1 FRET inh,HSP90 refold inh,SENP7 inh,SENP8 block-1,SENP8 block-2,SENP8 confirm,SENP6 confirm,SENP7 confirm,Casp3 SENP sel,SENP luc ctr
O=C(Nc1cccc2nsnc12)c1ccc2c(c1)OCCO2,77*,-25,0,-20,66*,-273,11,83*,98*,88*,27
Cc1cccc(OCCCC(=O)Nc2ccc(S(=O)(=O)Nc3onc(C)c3C)cc2)c1,-1,2,-4,-7,7,-14,.,.,.,.,.
CC(/C=C1\SC(=S)N(NS(=O)(=O)c2ccccc2)C1=O)=C\c1ccccc1,96*,1,0,3,80*,33,92*,92*,37,44,16
COc1ccc(CN2CCCC(C(=O)c3cccc(OC(C)C)c3)C2)cc1Cn1cccn1 (stereo not given),-2,-1,2,11,1,8,.,.,.,.,.
O=C(O)c1ccc(Cl)cc1NC(=O)C1CCN(S(=O)(=O)c2cccs2)CC1,.,0,.,.,.,-10,.,.,.,.,.
Cc1cccc(C(=O)Nc2cccc(C(=O)N/N=C/c3ccc4c(c3)OCO4)c2)c1,50*,-17,-1,-7,34,-148,58*,46,46,47,26
Cc1ccc(O)c(NC(=O)c2noc3c2CCCCC3)c1,-43,0,5,80*,76*,-4,30,24,46,21,41
CC(=O)c1cccc(NC(=S)Nc2cccc3ccccc23)c1,84*,-5,8,19,62*,-396,1,7,5,10,13
COc1ccc(C(=O)CSc2nnc(Cc3ccccc3)o2)cc1,-38,2,-2,60*,-9,10,7,9,8,4,3
COc1ccc(-n2c(=S)[nH]c3sc4c(c3c2=O)CCN(C)C4)cc1,-12,.,1,0,-7,.,.,.,.,.,.
CCc1noc(C)c1C(=O)N1CCC(CCC(=O)Nc2cccc(C)c2)CC1,-4,-1,-1,-15,-11,4,.,.,.,.,.
Cc1cccnc1CCNC(=O)c1ccc(OC2CCN(Cc3ccccn3)CC2)cc1,-18,-14,14,7,-4,1,.,.,.,.,.
Cc1occc1C(=O)Nc1ccc(OCc2ccccc2)cc1,98*,1,2,100*,96*,-2,90*,100*,104*,99*,73*
Cc1cc(C)c(C)c(OCC(=O)O/N=C(\N)c2ccccn2)c1,-8,-2,-1,4,0,8,.,.,.,.,.
Cc1cccc(Nc2nnc(SCc3cn4ccsc4n3)s2)c1,56*,3,4,61*,42,17,41,40,72*,45,55*
Clc1c(-c2ccccc2)nc2ccccn12,65*,-1,-2,54*,55*,-217,-9,46,80*,66*,47
OCC1(CO)COC(CCc2ccccc2)=N1,13,-1,-4,3,6,8,.,.,.,.,.
COc1ccccc1NC(=O)c1cc2ccc(O)cc2o/c1=N\O,95*,-24,2,95*,94*,i,8,99*,103*,92*,52*
